The test system of test [1] is AEC. In words: Antiproliferative activity against 10% FBS-induced BAEC upto 80 uM after 24 hrs assessed by inhibition of [3H]thymidine uptake. The test is classed as functional, cell-based. Conditions: Bos taurus. The procedure, abridged: (§1)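 Bovine aortic endothelial cells seeded at 30,000 cells/well in complete medium (10% foetal bovine serum) and allowed 24 h adhesion. Compounds then added and cells cultured 20 h at 37 °C, 5% CO2. [3H]thymidine pulse for a further 4 h (24 h total exposure). Cells lysed with 0.1 N NaOH and incorporated label counted by scintillation. Values are % of control-treated cells, mean ± SEM of three separate experiments, each in triplicate.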

The subject of test [2] is AEC. In words: Antiproliferative activity against 10% FBS-induced BAEC at 500 uM after 24 hrs assessed by inhibition of [3H]thymidine uptake relative to control. It is filed as functional, Bos taurus. Further details: scale not given: the % may be the effect or the level left. The procedure, abridged: as §1
Test [3] concerns AEC. In words: Antiproliferative activity against 10% FBS-induced BAEC at 80 uM after 24 hrs assessed by inhibition of [3H]thymidine uptake. The test is classed as functional, Bos taurus. More on the design: scale not given: the % may be the effect or the level left. The procedure, abridged:
as §1

In test [4] the test system is AEC. In words: Antiproliferative activity against 10% FBS-induced BAEC at 3.3 uM after 24 hrs assessed by inhibition of [3H]thymidine uptake. The test is classed as functional, cell-based. Conditions: Bos taurus. The procedure, abridged:
as §1

In test [5] the test system is AEC. In words: Antiproliferative activity against 10% FBS-induced BAEC at 16 uM after 24 hrs assessed by inhibition of [3H]thymidine uptake. It is filed as functional, Bos taurus. More on the design: scale not given: the % may be the effect or the level left. In a few lines: as §1
Test [6] deals with AEC. In words: Antiproliferative activity against bFGF-stimulated BAEC at 80 uM after 48 hrs assessed by inhibition of [3H]thymidine uptake. It is filed as functional, cell-based. Conditions: Bos taurus. The procedure, abridged: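 BAECs seeded at 30,000 cells/well and starved 24 h in 0.5% foetal bovine serum. Then incubated 48 h with bFGF (10 ng/mL) with or without compound. [3H]thymidine (2 µCi/mL) added for the last 4 h. Lysis in 0.1 N NaOH, scintillation counting. Triplicate values from three separate experiments; Student's t test against control and against bFGF treatment.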

Test [7] deals with AEC. In words: Antiproliferative activity against 10% FBS-induced BAEC at 500 uM after 24 hrs assessed by inhibition of [3H]thymidine uptake. The test is classed as functional, Bos taurus. More on the design: scale not given: the % may be the effect or the level left. In a few lines: as §1
The test system of test [8] is AEC. In words: Antiproliferative activity against 10% FBS-induced BAEC at 100 uM after 24 hrs assessed by inhibition of [3H]thymidine uptake. The test is classed as functional, Bos taurus. Further details: scale not given: the % may be the effect or the level left. In a few lines: as §1

The source made the active and inactive calls. The rule behind the calls is not given here.

On to `CCc1ccc(C(=O)N[C@@H]2O[C@H](CO)[C@@H](O)[C@H](O)[C@H]2O)s1`, for which the outcome in the test with AEC [1] was inactive. This molecule came in with an Activity in the test with AEC [2] of 80.3%.
Molecule `Cc1ccc(C(=O)N[C@@H]2O[C@H](CO)[C@@H](O)[C@H](O)[C@H]2O)s1` registered an Activity with AEC [2] of 83%.
Turning to `C#Cc1csc(C(=O)N[C@@H]2O[C@H](CO)[C@@H](O)[C@H](O)[C@H]2O)c1`, in the test on AEC [2], the Activity came to 71%.
On the same count and under the same terms, the result for `Cc1ccsc1C(=O)N[C@@H]1O[C@H](CO)[C@@H](O)[C@H](O)[C@H]1O` reads 84%.
Consider `CCc1ccc(C(=O)N[C@@H]2O[C@H](COC(C)=O)[C@@H](OC(C)=O)[C@H](OC(C)=O)[C@H]2OC(C)=O)s1`, for which the Activity in the test on AEC [3] is given as 41%; in the test with AEC [5], 21%. The result in the test on AEC [4] was inactive. For the same molecule, in the test with AEC [6], the outcome was Active.
As for `O=C(N[C@@H]1O[C@H](CO)[C@@H](O)[C@H](O)[C@H]1O)c1sccc1Br`, the Activity is listed as 25% in the test with AEC [7], 10% with AEC [8] and 75.4% in the test with AEC [2].
Turning to `O=C(N[C@@H]1O[C@H](CO)[C@@H](O)[C@H](O)[C@H]1O)c1cccs1`, the result with AEC [2] (Bos taurus) was inactive.
With `C#Cc1ccsc1C(=O)N[C@@H]1O[C@H](CO)[C@@H](O)[C@H](O)[C@H]1O`, the Activity in the test on AEC [2] is reported as 79.75%.
Regarding `O=C(N[C@@H]1O[C@H](CO)[C@@H](O)[C@H](O)[C@H]1O)c1ccc(Br)s1`, the Activity in the test on AEC [2] amounted to 65%.

Values taken from ChEMBL document CHEMBL1139000, “N-Glycosyl-thiophene-2-carboxamides: effects on endothelial cell growth in the presence and absence of bFGF--a significant increase in potency using per-O-acetylated sugar analogues” (2006).
